MIC and Ki data for ten compounds are collected here from ChEMBL document CHEMBL1138117, “Hybrid antibacterials. DNA polymerase-topoisomerase inhibitors” (J Med Chem, 2006).

Molecules are shown by their SMILES. Converted amounts (≈) assume the structure as drawn.

Experiment [1] concerns Bacillus subtilis. As to the kind of experiment: Antibacterial activity against Bacillus subtilis BD54. It counts as functional.
Experiment [2] has as its system Staphylococcus aureus. The experiment in a line: Antibacterial activity against Staphylococcus aureus 25293. Format: functional.
The subject of experiment [3] is Staphylococcus aureus. The experiment in a line: Antibacterial activity against Staphylococcus aureus smith. It counts as functional.
The test system of experiment [4] is Staphylococcus aureus. The experiment in a line: Antibacterial activity against methicillin resistant Staphylococcus aureus MRSA 1094. It counts as functional.
The subject of experiment [5] is Enterococcus faecalis. As to the kind of experiment: Antibacterial activity against Enterococcus faecalis 29212. Format: functional.
For experiment [6], the system named is Enterococcus faecium. The experiment in a line: Antibacterial activity against Enterococcus faecium 19434. It counts as functional.
In experiment [7] the test system is Enterococcus faecium. The experiment in a line: Antibacterial activity against Vancomycin resistant Enterococcus faecium VRE 700802. It counts as functional.
In experiment [8] the test system is Escherichia coli. As to the kind of experiment: Antibacterial activity against Escherichia coli J53. Format: functional.
Experiment [9] deals with DNA polymerase III PolC-type (Bacillus subtilis (strain 168), UniProt P13267). As to the kind of experiment: Binding affinity to Bacillus subtilis DNA polymerase3C. The method in brief:
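Homogeneous recombinant B. subtilis pol IIIC was assayed in 96-well format on activated calf thymus DNA. Apparent Ki values were determined in a truncated assay lacking the competitor dGTP.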

Chain of DNA polymerase III PolC-type (P13267 whole entry, the tested form may be a part): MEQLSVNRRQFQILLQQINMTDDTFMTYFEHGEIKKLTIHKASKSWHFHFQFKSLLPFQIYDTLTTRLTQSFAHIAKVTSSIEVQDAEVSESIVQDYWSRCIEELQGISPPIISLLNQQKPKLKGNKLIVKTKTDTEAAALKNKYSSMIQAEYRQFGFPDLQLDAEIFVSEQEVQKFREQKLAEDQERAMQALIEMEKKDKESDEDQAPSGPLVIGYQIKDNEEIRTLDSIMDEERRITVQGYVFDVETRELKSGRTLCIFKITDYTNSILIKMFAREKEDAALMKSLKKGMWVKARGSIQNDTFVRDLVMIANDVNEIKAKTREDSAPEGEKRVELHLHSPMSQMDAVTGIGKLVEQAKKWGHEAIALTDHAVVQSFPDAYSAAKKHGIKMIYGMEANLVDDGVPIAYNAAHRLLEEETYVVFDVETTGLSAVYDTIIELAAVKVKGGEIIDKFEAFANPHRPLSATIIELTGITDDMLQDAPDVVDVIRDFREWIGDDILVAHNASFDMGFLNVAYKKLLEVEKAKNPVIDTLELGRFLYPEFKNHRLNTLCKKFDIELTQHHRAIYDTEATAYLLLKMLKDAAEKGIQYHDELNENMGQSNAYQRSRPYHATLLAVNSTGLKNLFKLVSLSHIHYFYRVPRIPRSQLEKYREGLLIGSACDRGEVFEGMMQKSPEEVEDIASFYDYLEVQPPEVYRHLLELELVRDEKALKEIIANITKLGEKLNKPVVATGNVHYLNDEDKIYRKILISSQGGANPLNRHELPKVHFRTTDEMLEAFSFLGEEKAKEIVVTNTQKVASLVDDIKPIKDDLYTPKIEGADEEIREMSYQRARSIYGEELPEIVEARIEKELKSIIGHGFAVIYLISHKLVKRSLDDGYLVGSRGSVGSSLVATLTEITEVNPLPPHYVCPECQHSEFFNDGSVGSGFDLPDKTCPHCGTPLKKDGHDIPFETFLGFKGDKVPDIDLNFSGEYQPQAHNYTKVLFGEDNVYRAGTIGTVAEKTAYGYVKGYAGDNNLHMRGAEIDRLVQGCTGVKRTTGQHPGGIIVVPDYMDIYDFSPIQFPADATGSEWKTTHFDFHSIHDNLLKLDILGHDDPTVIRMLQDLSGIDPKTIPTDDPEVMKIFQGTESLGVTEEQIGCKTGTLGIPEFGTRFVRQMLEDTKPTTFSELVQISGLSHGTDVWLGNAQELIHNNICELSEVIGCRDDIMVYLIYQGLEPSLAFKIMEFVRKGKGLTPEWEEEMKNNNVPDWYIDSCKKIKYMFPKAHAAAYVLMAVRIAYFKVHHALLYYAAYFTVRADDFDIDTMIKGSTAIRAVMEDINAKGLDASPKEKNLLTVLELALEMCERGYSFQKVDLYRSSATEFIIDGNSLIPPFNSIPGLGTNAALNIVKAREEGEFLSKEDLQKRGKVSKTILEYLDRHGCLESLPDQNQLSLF

`Cc1ccc(Nc2cc(=O)n(CCCCN3CCN(c4cc5c(cc4F)c(=O)c(C(=O)O)cn5C4CC4)CC3)c(=O)[nH]2)cc1C`: the MIC in experiment [1] is 0.313 µg/mL (≈ 0.508 µM); in experiment [2] it was 1.25 µg/mL (≈ 2.03 µM); in experiment [3], 0.625 µg/mL (≈ 1.01 µM); in experiment [4] it was 5 µg/mL (≈ 8.11 µM); in [5], 2.5 µg/mL (≈ 4.05 µM); in [6], 2.5 µg/mL (≈ 4.05 µM). The figures for the MIC in [7] and in experiment [8] were 1.25 µg/mL (≈ 2.03 µM) and over 40 µg/mL, respectively.
Regarding `CCn1cc(C(=O)O)c(=O)c2cc(F)c(N3CCNCC3)cc21` [NORFLOXACIN], the Ki result in experiment [9] is recorded as “Not Active”. Besides, the MIC was found to be 0.313 µg/mL (≈ 0.98 µM) in experiment [1]; 40 µg/mL (≈ 125 µM) in experiment [4]; 2.5 µg/mL (≈ 7.83 µM) in experiment [5]; 10 µg/mL (≈ 31.3 µM) in experiment [6]; 80 µg/mL (≈ 251 µM) in [7]; 1.25 µg/mL (≈ 3.91 µM) in [8].
On to `O=C(O)c1cn(C2CC2)c2cc(N3CCN(CCCCn4c(=O)cc(Nc5ccccc5)[nH]c4=O)CC3)c(F)cc2c1=O`, for which the Ki in experiment [9] (read-out: Ki) amounted to 29000 nM. Besides, the MIC in experiment [1] was 2.5 µg/mL (≈ 4.25 µM); in experiment [2] it was 2.5 µg/mL (≈ 4.25 µM); in [3], 2.5 µg/mL (≈ 4.25 µM); in [4] it was over 40 µg/mL; in experiment [5] it was 10 µg/mL (≈ 17 µM); in experiment [6], over 40 µg/mL. Moreover, the values for the MIC in [7] and in experiment [8] were 40 µg/mL (≈ 68 µM) and over 40 µg/mL, respectively.
Turning to `CCc1cc(Nc2cc(=O)n(CCCCO)c(=O)[nH]2)ccc1C`, the Ki in [9] (read-out: Ki) came out at 66 nM. The MIC in experiment [1] stood at 1.25 µg/mL (≈ 3.94 µM); in experiment [2], 5 µg/mL (≈ 15.8 µM); in experiment [3], 5 µg/mL (≈ 15.8 µM); in experiment [4] it was 5 µg/mL (≈ 15.8 µM); in experiment [5] it was 5 µg/mL (≈ 15.8 µM); in experiment [6] it was 5 µg/mL (≈ 15.8 µM). Moreover, the results for the MIC in experiment [7] and in [8] were 5 µg/mL (≈ 15.8 µM) and over 40 µg/mL, respectively.
For the compound `CCc1cc(Nc2cc(=O)n(CCCCN3CCN(c4cc5c(cc4F)c(=O)c(C(=O)O)cn5CC)CC3)c(=O)[nH]2)ccc1C`, the MIC in [1] was 0.313 µg/mL (≈ 0.506 µM); in experiment [2], 1.25 µg/mL (≈ 2.02 µM); in experiment [3], 1.25 µg/mL (≈ 2.02 µM); in experiment [4], 2.5 µg/mL (≈ 4.04 µM); in experiment [5], 0.625 µg/mL (≈ 1.01 µM); in [6], 0.625 µg/mL (≈ 1.01 µM). Also, the minimal inhibitory concentration (MIC) in [7] was 0.625 µg/mL (≈ 1.01 µM); in experiment [8], over 40 µg/mL.
On to `CCc1cc(Nc2cc(=O)n(CCCCN3CCN(c4nc5c(cc4F)c(=O)c(C(=O)O)cn5CC)CC3)c(=O)[nH]2)ccc1C`, for which the minimal inhibitory concentration (MIC) in experiment [1] was 0.313 µg/mL (≈ 0.505 µM); in experiment [4], 2.5 µg/mL (≈ 4.03 µM); in [5], 1.25 µg/mL (≈ 2.02 µM); in experiment [6], 1.25 µg/mL (≈ 2.02 µM); in [7], 0.625 µg/mL (≈ 1.01 µM); in experiment [8], over 40 µg/mL.
For `CCc1cc(Nc2cc(=O)n(CCCCCN3CC4OCCN(c5cc6c(cc5F)c(=O)c(C(=O)O)cn6C5CC5)C4C3)c(=O)[nH]2)ccc1C` (stereo not drawn), the Ki in [9] (read-out: Ki) stood at 33 nM. Also, the MIC in [1] is 0.625 µg/mL (≈ 0.91 µM); in [2], 1.25 µg/mL (≈ 1.82 µM); in experiment [3], 0.625 µg/mL (≈ 0.91 µM); in [4], 5 µg/mL (≈ 7.28 µM); in [5] it was 5 µg/mL (≈ 7.28 µM); in experiment [6], over 80 µg/mL. Also, the MIC in experiment [7] turned out to be 10 µg/mL (≈ 14.6 µM); in [8], 40 µg/mL (≈ 58.2 µM).
`CCc1cc(Nc2cc(=O)n(CCCCN3CCN(c4cc5c(cc4F)c(=O)c(C(=O)O)cn5-c4ccc(F)cc4)CC3)c(=O)[nH]2)ccc1C`: the Ki in [9] (read-out: Ki) amounted to 17 nM. Also, the MIC in experiment [1] came to 0.156 µg/mL (≈ 0.228 µM); in experiment [2], 1.25 µg/mL (≈ 1.83 µM); in experiment [3] it was 0.625 µg/mL (≈ 0.913 µM); in experiment [4] it was 2.5 µg/mL (≈ 3.65 µM); in [5], 0.625 µg/mL (≈ 0.913 µM); in experiment [6] it was 1.25 µg/mL (≈ 1.83 µM). Also, the minimal inhibitory concentration (MIC) in [7] was 1.25 µg/mL (≈ 1.83 µM); in experiment [8], over 40 µg/mL.
With `CCc1cc(Nc2cc(=O)n(CCCCN3CCN(c4c(F)cc5c(=O)c(C(=O)O)cn(CC)c5c4F)CC3)c(=O)[nH]2)ccc1C`, the MIC in experiment [1] is 0.313 µg/mL (≈ 0.492 µM); in [5], 1.25 µg/mL (≈ 1.96 µM); in experiment [6] it was 1.25 µg/mL (≈ 1.96 µM); in experiment [7] it was 0.625 µg/mL (≈ 0.982 µM); in experiment [8] it was over 40 µg/mL.
Consider `CCc1cc(Nc2cc(=O)n(CCCCCN3CC4CCCN(c5cc6c(cc5F)c(=O)c(C(=O)O)cn6C5CC5)C4C3)c(=O)[nH]2)ccc1C` (stereo not drawn), for which the Ki in experiment [9] (read-out: Ki) stood at 41 nM. Further, the MIC was 1.25 µg/mL (≈ 1.83 µM) in experiment [1]; 2.5 µg/mL (≈ 3.65 µM) in experiment [2]; 1.25 µg/mL (≈ 1.83 µM) in [3]; over 80 µg/mL in [4]; over 80 µg/mL in experiment [5]; over 80 µg/mL in experiment [6]. In [8], the MIC was over 80 µg/mL.
